Data reported in ChEMBL document CHEMBL2417449, “Discovery of the first inhibitors of bacterial enzyme D-aspartate ligase from Enterococcus faecium (Aslfm)” (Eur J Med Chem, 2013).
One block for each compound: values may come before it. Active and inactive are the calls of the source. No cut-off for these calls is given here.

Legend:
Enterococcus faecium [1] = experiment: Inhibition of purified Enterococcus faecium D359 His-tagged Aslfm assessed as residual activity preincubated at 100 uM for 2 mins prior to reaction initiation measured after 10 mins by UV/VIS spectrophotometry
How it was run: (§1)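 His-tagged Aslfm in 100 mM Tris-HCl pH 8.0, 50 mM MgCl2, 2 mM phosphoenolpyruvate, 0.16 mM NADH, 1 mM ATP, 1 mM D-Asp, 0.005% Triton X-114, with pyruvate kinase and lactate dehydrogenase. Compound in DMSO was preincubated 2 min at 37 °C, and the reaction was started with 0.3 mM UM5K. A340 was followed for 10 min. Duplicates; residual activity is relative to DMSO controls.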

[2] = Binding affinity to purified Enterococcus faecium D359 His-tagged Aslfm by kinetic study; conditions: in the assay text read “isothermal titration calorimetry” for “kinetic study”
Enterococcus faecium [3] = experiment: Binding affinity to purified Enterococcus faecium D359 His-tagged Aslfm by isothermal titration calorimetry method
How it was run: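 The ligand (50 µM in buffer with 5% DMSO) was titrated into ~1 µM enzyme (5% DMSO) at 37 °C, 300 rpm, with 5–8 min intervals, to a final ratio of ~12:1. Data were corrected for ligand-into-buffer heats and fitted to a single-binding-site model.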

Enterococcus faecium [4] = experiment: Antimicrobial activity against Enterococcus faecium E1636 after 18 hrs by broth microdilution method; format: functional; conditions: E1636, 18 h
Enterococcus faecium [5] = experiment: Antimicrobial activity against Enterococcus faecium E1679 after 18 hrs by broth microdilution method; format: functional; conditions: E1679, 18 h
Enterococcus faecalis = experiment: Antimicrobial activity against Enterococcus faecalis ATCC 29212 after 18 hrs by broth microdilution method; format: functional; conditions: ATCC 29212, 18 h
Enterococcus faecium [6] = experiment: Competitive inhibition of purified Enterococcus faecium D359 His-tagged Aslfm preincubated at 1 uM for 2 mins prior to reaction initiation measured after 10 mins by time course assay
How it was run: (§2)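 Coupled pyruvate kinase–lactate dehydrogenase assay at 37 °C monitored at 340 nm. Starting conditions: 100 µM ATP, 1 mM D-Asp, 300 µM UDP-MurNAc-pentapeptide, 2 mM phosphoenolpyruvate, 105 µM NADH, enzyme 0.75 or 1 µM, up to six inhibitor concentrations. Progress curves over 10–15 min were fitted to a […] mechanism, with enzyme constants fixed and inhibitor constants fitted. Ki was also measured at ATP 50 and 100 µM.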

[7] = Inhibition of purified Enterococcus faecium D359 His-tagged Aslfm preincubated for 2 mins prior to reaction initiation measured after 10 mins by UV/VIS spectrophotometry; how it was run: as §1
Enterococcus faecium [8] = experiment: Competitive inhibition of purified Enterococcus faecium D359 His-tagged Aslfm preincubated for 2 mins prior to reaction initiation measured after 10 mins by time course assay; how it was run: as §2
Enterococcus faecium [9] = experiment: Inhibition of purified Enterococcus faecium D359 His-tagged Aslfm assessed as residual activity preincubated at 250 uM for 2 mins prior to reaction initiation measured after 10 mins by UV/VIS spectrophotometry; how it was run: as §1
Enterococcus faecium [10] = experiment: Antimicrobial activity against Enterococcus faecium D344R after 18 hrs by macrodilution method
Enterococcus faecium [11] = experiment: Competitive inhibition of purified Enterococcus faecium D359 His-tagged Aslfm preincubated at 0.75 uM for 2 mins prior to reaction initiation measured after 10 mins by time course assay; how it was run: as §2
Enterococcus faecium [12] = experiment: Inhibition of purified Enterococcus faecium D359 His-tagged Aslfm assessed as residual activity preincubated at 50 uM for 2 mins prior to reaction initiation measured after 10 mins by UV/VIS spectrophotometry; how it was run: as §1
Enterococcus faecium [13] = experiment: Antimicrobial activity against Enterococcus faecium D344R at 160 ug after 18 hrs by disk diffusion method

- Activity (Enterococcus faecium [1]): 93%
SMILES: O=C(c1cnc(O)cn1)N(Cc1cccs1)CC1CCCO1 (stereo unspecified)

- Activity (Enterococcus faecium [1]): 91%
SMILES: CS(=O)(=O)Nc1nc(CC(=O)N(Cc2cccs2)Cc2cccs2)cs1

- Activity (Enterococcus faecium [1]): 92%
SMILES: Nc1ncc(-c2nnnn2-c2ccccc2)c(-c2ccccc2)n1

- Activity (Enterococcus faecium [1]): 92%
SMILES: Cc1ccc(-n2nnnc2-c2cn[nH]c2-c2cccc(C)c2)cc1

- Activity (Enterococcus faecium [1]): 83%
SMILES: c1ccc(CN(Cc2ccccc2)c2ncnc3[nH]cnc23)cc1

- Ki [2]: 5 µM
- Kb (Enterococcus faecium [3]): 2 ×10⁵ /M
- MIC (Enterococcus faecium [4]): > 64 µg/mL
- MIC (Enterococcus faecium [5]): > 64 µg/mL
- MIC (Enterococcus faecalis): > 64 µg/mL
- inhibition (Enterococcus faecium [6]): Active
- Activity (Enterococcus faecium [1]): 47%
- Ki [7]: 3.2 µM
SMILES: Nc1nc(SCc2c(Cl)cccc2Cl)c2nc[nH]c2n1

- Activity (Enterococcus faecium [1]): 89%
SMILES: COc1ccc(CNc2nc(N)nc3[nH]cnc23)c(OC)c1

- MIC (Enterococcus faecium [4]): > 64 µg/mL
- MIC (Enterococcus faecium [5]): > 64 µg/mL
- MIC (Enterococcus faecalis): > 64 µg/mL
- inhibition (Enterococcus faecium [8]): Active
- Activity (Enterococcus faecium [1]): 71%
- Ki [7]: 35 µM
SMILES: Nc1nc(SCc2ccc(Cl)cc2Cl)c2nc[nH]c2n1

SMILES: CCN(Cc1ccncc1)C(=O)c1cnc(N)o1
- Activity (Enterococcus faecium [9]): 98%
- MIC (Enterococcus faecium [10]): > 200 µg/mL

- Activity (Enterococcus faecium [1]): 93%
SMILES: Nc1nc(NCc2ccc(F)cc2F)c2cn[nH]c2n1

- Activity (Enterococcus faecium [1]): 84%
SMILES: Nc1nc(NCc2c(F)cccc2Cl)c2cn[nH]c2n1

- Activity (Enterococcus faecium [1]): 74%
SMILES: Nc1nc(NCc2ccc(Cl)s2)c2cn[nH]c2n1

- Activity (Enterococcus faecium [1]): 93%
SMILES: O=C(c1ccc(O)nc1)N(Cc1ccco1)Cc1cccs1

SMILES: Nc1ncc(C(=O)Nc2nc3ccccc3[nH]2)o1
- Activity (Enterococcus faecium [9]): 90%
- MIC (Enterococcus faecium [10]): > 200 µg/mL

- Activity (Enterococcus faecium [1]): 79%
SMILES: Cc1ccc(F)c(CNc2nc(N)nc3[nH]ncc23)c1F

SMILES: Nc1ncc(C(=O)N(Cc2ccccc2)Cc2ccccc2)o1
- Ki [2]: 5 µM
- Kb (Enterococcus faecium [3]): 2 ×10⁵ /M
- MIC (Enterococcus faecium [4]): > 64 µg/mL
- MIC (Enterococcus faecium [5]): > 64 µg/mL
- MIC (Enterococcus faecalis): > 64 µg/mL
- inhibition (Enterococcus faecium [11]): Active
- Activity (Enterococcus faecium [9]): 43%
- Ki [7]: 44 µM
- MIC (Enterococcus faecium [10]): > 200 µg/mL

SMILES: OC(c1ccccc1)(c1ccccc1)c1c[nH]cn1
- Activity (Enterococcus faecium [1]): 100%

SMILES: Nc1ncc(C(=O)NCc2ccc3[nH]ccc3c2)o1
- Activity (Enterococcus faecium [9]): 79%
- MIC (Enterococcus faecium [10]): > 200 µg/mL

SMILES: CCCCN(Cc1ccccc1)C(=O)c1cnc(N)o1
- Activity (Enterococcus faecium [9]): 75%
- MIC (Enterococcus faecium [10]): > 200 µg/mL

- Activity (Enterococcus faecium [1]): 84%
SMILES: Nc1nc(NCc2ccc3c(c2)OCO3)c2nc[nH]c2n1

- Activity (Enterococcus faecium [1]): 88%
SMILES: Nc1nc(NCc2c(F)cccc2F)c2cn[nH]c2n1

SMILES: Cc1nc(N)sc1C(=O)N(Cc1ccccc1)Cc1ccccc1
- Activity (Enterococcus faecium [9]): 82%
- MIC (Enterococcus faecium [10]): > 200 µg/mL

- Activity (Enterococcus faecium [1]): 85%
SMILES: Nc1nc(NCc2ccc(Cl)cc2Cl)c2nc[nH]c2n1

- Activity (Enterococcus faecium [1]): 83%
SMILES: Nc1nc(NCc2ccc(Cl)c(Cl)c2)c2nc[nH]c2n1

SMILES: Nc1ncc(C(=O)N(Cc2ccccc2)Cc2ccccc2)s1
- Activity (Enterococcus faecium [9]): 80%
- MIC (Enterococcus faecium [10]): > 200 µg/mL

- MIC (Enterococcus faecium [4]): > 64 µg/mL
- MIC (Enterococcus faecium [5]): > 64 µg/mL
- MIC (Enterococcus faecalis): > 64 µg/mL
- inhibition (Enterococcus faecium [8]): Active
- Activity (Enterococcus faecium [1]): 69%
- Ki [7]: 22 µM
SMILES: Nc1nc(NCc2ccc(Cl)cc2Cl)c2cn[nH]c2n1

- Activity (Enterococcus faecium [1]): 89%
SMILES: Nc1nonc1-c1nc2ccccc2n1CC(=O)Nc1ccccc1

- Activity (Enterococcus faecium [1]): 95%
SMILES: Nc1nnc(P(=O)(c2ccccc2)c2ccccc2)s1

SMILES: Nc1ncc(C(=O)N(Cc2ccccn2)Cc2ccccn2)o1
- Activity (Enterococcus faecium [9]): 74%
- MIC (Enterococcus faecium [10]): > 200 µg/mL

- Activity (Enterococcus faecium [1]): 116%
SMILES: CN(C(=O)Cn1c(-c2nonc2N)nc2ccccc21)c1ccccc1

- Activity (Enterococcus faecium [12]): 110%
SMILES: Clc1ccc(CN(Cc2ccccc2)c2ncnc3[nH]cnc23)cc1

SMILES: CCCCN(CCCC)C(=O)c1cnc(N)o1
- Activity (Enterococcus faecium [9]): 94%
- MIC (Enterococcus faecium [10]): > 200 µg/mL

- Activity (Enterococcus faecium [1]): 87%
SMILES: Nc1nc(NCc2cccnc2Cl)c2cn[nH]c2n1

SMILES: Nc1ncc(C(=O)N(Cc2cc(Br)cc(Br)c2)Cc2ccc3[nH]ccc3c2)o1
- MIC (Enterococcus faecium [4]): > 64 µg/mL
- MIC (Enterococcus faecium [5]): > 64 µg/mL
- MIC (Enterococcus faecalis): > 64 µg/mL
- inhibition (Enterococcus faecium [8]): Active
- Activity (Enterococcus faecium [1]): 44%
- Ki [7]: 2.9 µM
- MIC (Enterococcus faecium [10]): > 200 µg/mL

- Activity (Enterococcus faecium [12]): 94%
SMILES: Clc1cccc(Cl)c1CN(Cc1ccccc1)c1ncnc2[nH]cnc12

- Activity (Enterococcus faecium [1]): 86%
SMILES: Nc1nc(NCc2cccc(Cl)c2Cl)c2cn[nH]c2n1

SMILES: CC1(C)S[C@@H]2[C@H](NC(=O)[C@H](N)c3ccccc3)C(=O)N2[C@H]1C(=O)O
- growth inhibition (GI) (Enterococcus faecium [13]): inactive
